Screening data from PubChem.
NOD2-RIPK2 inh – NOD2-RIPK2 binding disruptors in cells, primary screen, fluorescence, CHO cells, BLA complementation; Receptor-interacting serine/threonine-protein kinase 2 (Homo sapiens), O43353; CCF4 ratio; inhibition, % at 4.98 µM; 360,000 compounds, 0.38% hits; AID 624267, 2012; in the data active means inhibition above about 21%
CHOP inhibitor – inhibitors of CHOP promoter induction, primary screen, cell-based, unfolded protein response, luciferase reporter; CHO-K1 CHOP-promoter luciferase, tunicamycin-induced, 15-18 h; inhibition, % at 10 µM; 220,000 compounds, 3.8% hits; AID 2732, 2010;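 active means compounds that reduced the stress-induced luciferase reporter signal by more than about 70% of percent inhibition, limit read from the data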
TLR9-MyD88 block – inhibitors of TLR9-MyD88 association in cells, primary screen, cell-based, CHO, BLA complementation, fluorescence; AID 504734, 2011; Toll-like receptor 9 (Homo sapiens) + Myeloid differentiation primary response protein …; inhibition, % at 4.98 µM; 340,000 compounds, 0.21% hits; CCF4 FRET ratio;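 active means inhibition above the mean over all tested compounds plus 3 SD, cut at about 21% in these data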
TLR4 MyD88 comp – inhibitors of TLR4-MyD88 association in cells, primary screen, cell-based, HeLa CL3-4, BLA complementation, FRET ratio; inhibition, % at 8.4 µM; HeLa CL3-4 TLR4/MyD88 BLA complementation; Toll-like receptor 4 (Homo sapiens) + Myeloid differentiation primary response protein …; 200,000 compounds, 0.18% hits; AID 861, 2007; in the data active means inhibition above about 25%
Target sequence (O00206 whole entry, looked up): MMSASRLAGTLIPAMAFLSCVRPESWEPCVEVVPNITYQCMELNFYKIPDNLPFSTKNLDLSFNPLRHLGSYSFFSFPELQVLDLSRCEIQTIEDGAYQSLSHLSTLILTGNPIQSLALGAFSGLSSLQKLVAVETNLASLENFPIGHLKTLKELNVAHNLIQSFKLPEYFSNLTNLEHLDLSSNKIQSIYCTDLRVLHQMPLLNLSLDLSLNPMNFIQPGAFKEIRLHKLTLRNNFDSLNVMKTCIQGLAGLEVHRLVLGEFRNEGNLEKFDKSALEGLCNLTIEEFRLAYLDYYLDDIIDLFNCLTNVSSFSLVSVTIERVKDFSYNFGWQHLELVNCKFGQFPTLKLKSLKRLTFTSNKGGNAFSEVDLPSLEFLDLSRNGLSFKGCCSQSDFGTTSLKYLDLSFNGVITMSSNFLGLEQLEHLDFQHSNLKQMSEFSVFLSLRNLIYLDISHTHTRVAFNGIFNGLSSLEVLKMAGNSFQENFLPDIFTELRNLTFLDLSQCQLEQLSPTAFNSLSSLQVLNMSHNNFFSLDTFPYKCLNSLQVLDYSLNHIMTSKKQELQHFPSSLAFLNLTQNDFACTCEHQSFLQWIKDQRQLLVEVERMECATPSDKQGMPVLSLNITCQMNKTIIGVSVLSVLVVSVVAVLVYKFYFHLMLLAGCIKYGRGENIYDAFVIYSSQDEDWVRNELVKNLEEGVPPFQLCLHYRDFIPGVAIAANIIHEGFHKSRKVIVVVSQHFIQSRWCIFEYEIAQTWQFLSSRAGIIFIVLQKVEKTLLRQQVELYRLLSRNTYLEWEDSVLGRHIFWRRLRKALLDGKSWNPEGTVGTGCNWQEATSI
Target sequence (Q99836 whole entry, looked up): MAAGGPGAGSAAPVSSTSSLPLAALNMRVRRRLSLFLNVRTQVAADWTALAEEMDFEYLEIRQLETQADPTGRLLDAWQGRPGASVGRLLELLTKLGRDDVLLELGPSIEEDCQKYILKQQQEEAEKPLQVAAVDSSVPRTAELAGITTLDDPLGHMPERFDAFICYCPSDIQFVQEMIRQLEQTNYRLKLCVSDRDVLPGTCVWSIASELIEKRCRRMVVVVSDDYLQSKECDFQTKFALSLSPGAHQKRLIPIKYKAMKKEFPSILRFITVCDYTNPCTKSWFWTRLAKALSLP
UPR XBP1 act – activators of adaptive XBP1 UPR arm, primary screen, cell-based, CHO-XBP1 luciferase reporter, luminescence, uHTS. IRE1-XBP1 UPR activation; percent of tunicamycin response, DMSO as zero. activation, % at 20 µM. 330,000 compounds, 0.33% hits. AID 463104, 2010;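 active means versus positive control, 20 µM dose yields 30% or more activation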
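Material: CHO-XBP1 cells stably carrying IRE1-XBP1-driven luciferase reporter / Amount: 1000 cells per well / Compound: 20 µM, 1% DMSO / Times: 6 h treatment, 37 °C / Detection: luciferase luminescence / Measure: % activation of reporter signal versus tunicamycin and DMSO controls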
UPR CHOP act – activators of apoptotic CHOP UPR arm, primary screen, cell-based, CHO-CHOP luciferase reporter, luminescence, uHTS; AID 449763, 2010; UPR activation; percent of tunicamycin response over DMSO baseline; 330,000 compounds, 0.34% hits; activation, % at 10 µM;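 active means at 10 µM dose, activation of 40% or more, normalized to positive control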
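Material: CHO-CHOP cells, stable luciferase reporter of PERK-eIF2a-CHOP signalling; quantity: 500 reporter cells seeded per well; buffer or medium: F12 medium containing 10% fetal bovine serum; compound: one dose, 10 µM in 0.5% DMSO; incubation: 6 h compound treatment, 37 °C; measured by: Steady-Glo luciferase luminescence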
A number is an active result. The entries come from a sample that favours hits as a whole.

Results for O=C(CCCN1C(=O)/C(=C/c2ccccc2Cl)SC1=S)NNC(=O)c1ccccc1 ?
NOD2-RIPK2 inh: inactive; CHOP inhibitor: 86; TLR9-MyD88 block: inactive; TLR4 MyD88 comp: inactive; UPR XBP1 act: inactive; UPR CHOP act: inactive

What do the screens show for `Cc1cc(C)c(CN2CCC(CO)(CCOc3ccccc3)CC2)cc1C`?
NOD2-RIPK2 inh: inactive; CHOP inhibitor: inactive; TLR9-MyD88 block: inactive; TLR4 MyD88 comp: inactive; UPR XBP1 act: inactive; UPR CHOP act: inactive

How did CCOC(=O)C1=C(CSc2nc3ccccc3s2)NC(=O)NC1c1cc(C)ccc1C (stereo not given) do in these assays?
NOD2-RIPK2 inh: inactive; CHOP inhibitor: 75; TLR9-MyD88 block: inactive; TLR4 MyD88 comp: inactive; UPR XBP1 act: inactive; UPR CHOP act: inactive

How did Cn1c(NCC2CCCCC2)nc2cc(-c3ccsc3)sc2c1=O do in these assays?
NOD2-RIPK2 inh: inactive

How did Cc1ccccc1-c1nc(S(=O)(=O)c2ccccc2)c(NCCCN2CCOCC2)o1 do in these assays?
NOD2-RIPK2 inh: inactive; TLR9-MyD88 block: inactive; UPR XBP1 act: inactive; UPR CHOP act: inactive

Results for O=C(Nc1ccccc1Sc1ccccc1)c1ccccc1 ?
NOD2-RIPK2 inh: inactive; CHOP inhibitor: 92; TLR9-MyD88 block: inactive; TLR4 MyD88 comp: inactive; UPR XBP1 act: inactive; UPR CHOP act: inactive

Results for COc1cccc(-c2nc(-c3ccccc3)nc(N3CCN(C)CC3)c2C#N)c1 ?
NOD2-RIPK2 inh: inactive; CHOP inhibitor: 77; TLR9-MyD88 block: inactive; TLR4 MyD88 comp: inactive; UPR XBP1 act: inactive; UPR CHOP act: inactive

Results for Oc1c(C(c2ccco2)N2CCN(C(c3ccccc3)c3ccccc3)CC2)sc2ncnn12 (stereo not given) ?
NOD2-RIPK2 inh: inactive; CHOP inhibitor: 95.4; TLR9-MyD88 block: inactive; TLR4 MyD88 comp: inactive; UPR XBP1 act: inactive; UPR CHOP act: inactive

Results for Nc1ccc(N=Nc2ccccc2)c2ccccc12 ?
NOD2-RIPK2 inh: inactive; CHOP inhibitor: inactive; TLR9-MyD88 block: inactive; UPR XBP1 act: inactive; UPR CHOP act: inactive

What do the screens show for `O=C(Nc1ccccc1N1CCCC1)c1ccccc1Cl`?
NOD2-RIPK2 inh: inactive; TLR9-MyD88 block: inactive; UPR XBP1 act: inactive; UPR CHOP act: inactive

How did Cc1cc(C)nc(Nc2nc3ccccc3[nH]2)n1 do in these assays?
NOD2-RIPK2 inh: inactive; CHOP inhibitor: inactive; TLR9-MyD88 block: inactive; TLR4 MyD88 comp: inactive; UPR XBP1 act: inactive; UPR CHOP act: inactive

What do the screens show for `O=C(c1c(F)c(F)c(F)c(F)c1F)N1CCN(c2cccc(C(F)(F)F)c2)CC1`?
NOD2-RIPK2 inh: inactive; CHOP inhibitor: 81.9; TLR9-MyD88 block: inactive; TLR4 MyD88 comp: inactive; UPR XBP1 act: inactive; UPR CHOP act: inactive

How did CC(C)CN(CC(C)C)c1nnc(NC(=O)Cn2c(=O)oc3ccccc32)s1 do in these assays?
NOD2-RIPK2 inh: inactive; CHOP inhibitor: 79; TLR9-MyD88 block: inactive; TLR4 MyD88 comp: inactive; UPR XBP1 act: inactive; UPR CHOP act: inactive

What do the screens show for `CCOC(=O)c1[nH]c(CSc2nnc(-c3ccc(OC)cc3)o2)c(C(=O)OCC)c1C`?
NOD2-RIPK2 inh: inactive; CHOP inhibitor: 70.1; TLR9-MyD88 block: inactive; TLR4 MyD88 comp: inactive; UPR XBP1 act: inactive; UPR CHOP act: inactive

What do the screens show for `CCOC(=O)Cc1csc(NC(=O)CSc2nnc(-c3ccc(F)cc3)o2)n1`?
NOD2-RIPK2 inh: inactive; CHOP inhibitor: 78; TLR9-MyD88 block: inactive; TLR4 MyD88 comp: inactive; UPR XBP1 act: inactive; UPR CHOP act: inactive

How did Cc1ccc(-c2nc3ccccc3o2)cc1NC(=S)NC(=O)c1cccs1 do in these assays?
NOD2-RIPK2 inh: inactive; CHOP inhibitor: 81.6; TLR9-MyD88 block: inactive; TLR4 MyD88 comp: inactive; UPR XBP1 act: inactive; UPR CHOP act: inactive

Results for Cc1ccc2cc(C)c3nnc(SCC(=O)Nc4nc5c(s4)CCCC5)n3c2c1 ?
CHOP inhibitor: 83.4; TLR4 MyD88 comp: inactive
